Data from ChEMBL document CHEMBL3392971, “Design and synthesis of protein kinase C epsilon selective diacylglycerol lactones (DAG-lactones)” (Eur J Med Chem, 2015).

Key:
[1] = molecular target: T1, Protein kinase C alpha type (Homo sapiens, UniProt P17252); assay: Displacement of [20-3H] phorbol 12, 13-dibutylate from recombinant PKCalpha (unknown origin) in presence of nuclear membrane mimetic lipid mixture; assay type: cell membranes
[2] = molecular target: T1, Protein kinase C alpha type; assay: Displacement of [20-3H] phorbol 12, 13-dibutylate from recombinant PKCalpha (unknown origin) in presence of 100 ug/ml 100% phosphatidylserine
[3] = molecular target: T2, Protein kinase C epsilon type (Homo sapiens, UniProt Q02156); assay: Displacement of [20-3H] phorbol 12, 13-dibutylate from recombinant PKCepsilon (unknown origin) in presence of 100 ug/ml 100% phosphatidylserine
T2 sequence (Q02156 whole entry): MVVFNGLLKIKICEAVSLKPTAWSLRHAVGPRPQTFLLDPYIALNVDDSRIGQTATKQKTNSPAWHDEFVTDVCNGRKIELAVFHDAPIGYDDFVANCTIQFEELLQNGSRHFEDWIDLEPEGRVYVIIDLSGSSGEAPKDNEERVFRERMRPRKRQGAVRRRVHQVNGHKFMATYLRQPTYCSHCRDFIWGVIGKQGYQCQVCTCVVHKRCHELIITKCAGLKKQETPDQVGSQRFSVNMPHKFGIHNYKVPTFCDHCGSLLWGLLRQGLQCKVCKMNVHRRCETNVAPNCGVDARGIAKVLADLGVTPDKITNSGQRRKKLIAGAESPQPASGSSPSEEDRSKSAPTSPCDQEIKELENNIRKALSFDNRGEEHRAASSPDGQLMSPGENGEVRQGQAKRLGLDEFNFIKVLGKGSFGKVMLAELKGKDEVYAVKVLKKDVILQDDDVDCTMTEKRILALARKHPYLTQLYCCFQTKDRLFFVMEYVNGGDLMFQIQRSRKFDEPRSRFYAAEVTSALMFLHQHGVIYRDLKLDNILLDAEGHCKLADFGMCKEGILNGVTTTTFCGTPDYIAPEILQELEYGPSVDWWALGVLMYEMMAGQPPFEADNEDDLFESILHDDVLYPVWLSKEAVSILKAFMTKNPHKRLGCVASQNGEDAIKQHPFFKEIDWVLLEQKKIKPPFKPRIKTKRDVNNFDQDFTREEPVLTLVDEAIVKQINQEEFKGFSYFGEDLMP

[4] = species on record: Homo sapiens; assay: Selectivity index, ratio of Ki for recombinant PKCalpha (unknown origin) in presence of 100 ug/ml 100% phosphatidylserine to Ki for recombinant PKCepsilon (unknown origin) in presence of 100 ug/ml 100% phosphatidylserine
[5] = species on record: Homo sapiens; assay: Selectivity index, ratio of Ki for recombinant PKCalpha (unknown origin) in presence of nuclear membrane mimetic lipid mixture to Ki for recombinant PKCepsilon (unknown origin) in presence of nuclear membrane mimetic lipid mixture; assay type: cell membranes
Outline: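 Ki values for recombinant PKC-alpha and PKC-epsilon were each measured by competition with [20-3H]PDBu in the nuclear-membrane-mimetic lipid mix (POPC/POPE/POPS/POPI/cholesterol 61:21:4:7:6). The ratio is PKC-alpha Ki divided by PKC-epsilon Ki.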

[6] = molecular target: T2, Protein kinase C epsilon type; assay: Displacement of [20-3H] phorbol 12, 13-dibutylate from recombinant PKCepsilon (unknown origin) in presence of nuclear membrane mimetic lipid mixture; assay type: cell membranes
[7] = Lipophilicity, log P of the compound; assay type: physicochemical; settings: octanol/water

Work on CCCCCC=CCC=CCCCCCCCC(=O)OCC1(CO)C/C(=C/CC(C)C)C(=O)O1 (configuration not stated) yielded a Ki [1] of 26.2 nM, a Ki [2] of 7.05 nM and a Ki [3] of 12.2 nM. The Ratio Ki [4] was 0.6, the Ratio Ki [5] was 1.3 and the Ki [6] was 19.5 nM. It also gave a logP ([7]; read-out: logP) of 8.29.
CCCCCCCCCCCCCCCCCC(=O)OCC1(CO)C/C(=C\CC(C)C)C(=O)O1 (configuration not stated) gave a Ki [1] of 99 nM, a Ki [2] of 30.8 nM and a Ki [3] of 11.4 nM. The Ratio Ki [4] was 2.7, the Ratio Ki [5] was 2.1 and the Ki [6] was 47 nM. It also gave a logP ([7]; read-out: logP) of 8.72.
CCCCCC1CC1CC1CC1CCCCCCCC(=O)OCC1(CO)C/C(=C/CC(C)C)C(=O)O1 (configuration not stated) gave a Ki [1] of 44 nM, a Ki [2] of 15.4 nM and a Ki [3] of 9.8 nM. The Ratio Ki [4] was 1.6, the Ratio Ki [5] was 1.4 and the Ki [6] was 30.7 nM. The logP [7] was 9.19.
With CCCCC/C=C\C/C=C\CCCCCCC/C=C1\CC(CO)(COC(=O)C(C)(C)C)OC1=O (configuration not stated) the Ki [1] was 25.7 nM, the Ki [2] was 8.26 nM and the Ki [3] was 4.1 nM. For the same molecule, the Ratio Ki [4] was 2, the Ratio Ki [5] was 4.9 and the Ki [6] was 5.2 nM. It also gave a logP ([7]; read-out: logP) of 8.25.
In the case of CCCCCCCCC#CCCCCCCCC(=O)OCC1(CO)C/C(=C/CC(C)C)C(=O)O1 (configuration not stated), the Ki [1] is reported as 38.7 nM, the Ki [2] is reported as 12.6 nM and the Ki [3] is reported as 7.12 nM. For the same molecule, the Ratio Ki [4] was 1.8, the Ratio Ki [5] was 1.1 and the Ki [6] was 34.6 nM. For the same molecule, the logP ([7]; read-out: logP) was 8.01.
Work on CCCCCCCCCCCCCCCCCC(=O)OCC1(CO)C/C(=C/CC(C)C)C(=O)O1 (configuration not stated) yielded a Ki [1] of 106 nM, a Ki [2] of 43.9 nM and a Ki [3] of 19.3 nM. It also gave a Ratio Ki [4] of 2.3, a Ratio Ki [5] of 3.1 and a Ki [6] of 34 nM. The logP ([7]; read-out: logP) was 8.72.
CC(C)C/C=C1\CC(CO)(COC(=O)CC(CC(C)C)CC(C)C)OC1=O (configuration not stated) showed a Ki [1] of 15.4 nM, a Ki [2] of 2.78 nM and a Ki [3] of 1.21 nM. It also gave a Ratio Ki [4] of 2.3, a Ratio Ki [5] of 5.1 and a Ki [6] of 3 nM. It also gave a logP ([7]; read-out: logP) of 5.06.
For CCCCCC=CCC=CCCCCCCCC(=O)OCC1(CO)C/C(=C\CC(C)C)C(=O)O1 (configuration not stated), the Ki [1] was 24.7 nM, the Ki [2] was 4.33 nM and the Ki [3] was 2.14 nM. The Ratio Ki [4] was 2, the Ratio Ki [5] was 1.9 and the Ki [6] was 13.1 nM. For the same molecule, the logP ([7]; read-out: logP) was 8.29.
Work on CCCCCC1CC1CC1CC1CCCCCCC/C=C1/CC(CO)(COC(=O)C(C)(C)C)OC1=O (configuration not stated) yielded a Ki [1] of 73 nM, a Ki [2] of 33.1 nM and a Ki [3] of 15.2 nM. The Ratio Ki [4] was 2.2, the Ratio Ki [5] was 1.2 and the Ki [6] was 58.8 nM. For the same molecule, the logP [7] was 9.15.
In the case of CCCCCC1CC1CC1CC1CCCCCCCC(=O)OCC1(CO)C/C(=C\CC(C)C)C(=O)O1 (configuration not stated), the Ki [1] is reported as 60 nM, the Ki [2] is reported as 10.2 nM and the Ki [3] is reported as 5.5 nM. The Ratio Ki [4] was 1.9, the Ratio Ki [5] was 3 and the Ki [6] was 19.8 nM. The logP [7] was 9.19.
With CCCCCCC#CC#CCCCCCCCC(=O)OCC1(CO)C/C(=C/CC(C)C)C(=O)O1 (configuration not stated) the Ki [1] was 44.8 nM, the Ki [2] was 9.8 nM and the Ki [3] was 13.4 nM. It also gave a Ratio Ki [4] of 0.7, a Ratio Ki [5] of 1.1 and a Ki [6] of 40.3 nM. The logP ([7]; read-out: logP) was 7.82.
With CCCCCC1CC1CC1CC1CCCCCCC/C=C1\CC(CO)(COC(=O)C(C)(C)C)OC1=O (configuration not stated) the Ki [1] was 110 nM, the Ki [2] was 26.7 nM and the Ki [3] was 8.3 nM. The Ratio Ki [4] was 3.2, the Ratio Ki [5] was 2.7 and the Ki [6] was 41 nM. The logP [7] was 9.15.
CCCCCCCCC#CCCCCCCCC(=O)OCC1(CO)C/C(=C\CC(C)C)C(=O)O1 (configuration not stated) gave a Ki [1] of 43.8 nM, a Ki [2] of 8.7 nM and a Ki [3] of 4.79 nM. For the same molecule, the Ratio Ki [4] was 1.8, the Ratio Ki [5] was 4.8 and the Ki [6] was 9.1 nM. For the same molecule, the logP ([7]; read-out: logP) was 8.01.
CC(C)CC(C/C=C1\CC(CO)(COC(=O)C(C)(C)C)OC1=O)CC(C)C (configuration not stated) showed a Ki [1] of 46 nM, a Ki [2] of 8.3 nM and a Ki [3] of 1.03 nM. It also gave a Ratio Ki [4] of 8.1, a Ratio Ki [5] of 32.2 and a Ki [6] of 1.43 nM.
Work on CCCCCC1OC1CC1OC1CCCCCCCC(=O)OCC1(CO)C/C(=C/CC(C)C)C(=O)O1 (configuration not stated) yielded a Ki [1] of 103 nM, a Ki [2] of 16.5 nM and a Ki [3] of 16.3 nM. It also gave a Ratio Ki [4] of 1, a Ratio Ki [5] of 1.6 and a Ki [6] of 63 nM. It also gave a logP ([7]; read-out: logP) of 5.69.
CC(C)C/C=C1/CC(CO)(COC(=O)CC(CC(C)C)CC(C)C)OC1=O (configuration not stated) gave a Ki [1] of 57 nM, a Ki [2] of 4.74 nM and a Ki [3] of 2.37 nM. The Ratio Ki [4] was 2, the Ratio Ki [5] was 3.6 and the Ki [6] was 15.6 nM. It also gave a logP ([7]; read-out: logP) of 5.06.
CCCCC/C=C\C/C=C\CCCCCCC/C=C1/CC(CO)(COC(=O)C(C)(C)C)OC1=O (configuration not stated) showed a Ki [1] of 31.1 nM, a Ki [2] of 7.2 nM and a Ki [3] of 5.06 nM. The Ratio Ki [4] was 1.4, the Ratio Ki [5] was 3.2 and the Ki [6] was 9.6 nM. It also gave a logP ([7]; read-out: logP) of 8.25.
With CCCCCC1OC1CC1OC1CCCCCCCC(=O)OCC1(CO)C/C(=C\CC(C)C)C(=O)O1 (configuration not stated) the Ki [1] was 116 nM, the Ki [2] was 13.2 nM and the Ki [3] was 7.46 nM. The Ratio Ki [4] was 1.8, the Ratio Ki [5] was 6.9 and the Ki [6] was 16.9 nM. It also gave a logP ([7]; read-out: logP) of 5.69.
With CCCCCCC#CC#CCCCCCCCC(=O)OCC1(CO)C/C(=C\CC(C)C)C(=O)O1 (configuration not stated) the Ki [1] was 60.8 nM, the Ki [2] was 8.31 nM and the Ki [3] was 5.24 nM. It also gave a Ratio Ki [4] of 1.6, a Ratio Ki [5] of 4.8 and a Ki [6] of 12.8 nM. For the same molecule, the logP ([7]; read-out: logP) was 7.82.
